Screening data: PubChem, Sanford-Burnham Center for Chemical Genomics
SUMO1 PPI mod: modulators of SUMO1 protein-protein interactions, primary screen, biochemical, uHTS; Small ubiquitin-related modifier 1 (Homo sapiens), P63165; SUMO1 binding to a labelled peptide, TR-FRET, 1 h; inhibition, % at 20 µM; 360,000 tested, 0.33% active; AID 602429, 2012; in the data active means inhibition above about 37%
Target sequence (P63165 whole entry, looked up): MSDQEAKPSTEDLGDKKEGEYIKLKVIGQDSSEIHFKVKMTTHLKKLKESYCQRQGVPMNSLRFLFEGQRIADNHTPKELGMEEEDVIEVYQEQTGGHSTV
STEP block: STEP phosphatase inhibitors, primary screen, biochemical, fluorescence intensity, uHTS. Tyrosine-protein phosphatase non-receptor type 5 (Homo sapiens), P54829. inhibition, % at 20 µM. recombinant STEP, OMFP fluorogenic substrate. 360,000 tested, 0.25% active;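 active means inhibition at 20 µM, scaled per plate between control wells, above about 37%, limit read from the data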;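 further: 0% = DMSO with enzyme and substrate and 100% = substrate only without enzyme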
Target sequence (P54829 whole entry, looked up): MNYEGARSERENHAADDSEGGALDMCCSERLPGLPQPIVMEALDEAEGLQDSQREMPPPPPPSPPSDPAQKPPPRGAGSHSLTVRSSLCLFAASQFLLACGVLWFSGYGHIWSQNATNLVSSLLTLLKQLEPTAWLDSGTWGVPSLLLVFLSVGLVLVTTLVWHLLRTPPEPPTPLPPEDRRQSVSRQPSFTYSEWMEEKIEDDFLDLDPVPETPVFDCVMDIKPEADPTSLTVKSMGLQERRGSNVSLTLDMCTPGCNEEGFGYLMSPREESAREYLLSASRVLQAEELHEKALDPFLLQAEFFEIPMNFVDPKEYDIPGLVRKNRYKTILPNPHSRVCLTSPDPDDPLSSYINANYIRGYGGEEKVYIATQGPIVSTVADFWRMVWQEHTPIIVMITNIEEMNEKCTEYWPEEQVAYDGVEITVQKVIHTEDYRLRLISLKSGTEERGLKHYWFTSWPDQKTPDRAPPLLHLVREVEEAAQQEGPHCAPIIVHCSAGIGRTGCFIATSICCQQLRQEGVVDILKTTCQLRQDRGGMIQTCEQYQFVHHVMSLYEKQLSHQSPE
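Also added – OMFP at 25 µM · Test system – STEP tyrosine phosphatase · Technique – FITC-channel fluorescence of OMFP product · Schedule – 20 min at room temperature, dark · Evaluation – control-normalized % inhibition with plate pattern correction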
DNMT1 inh: human DNMT1 methyltransferase inhibitors, primary screen, biochemical, molecular beacon, fluorescence, HinP1I cleavage, uHTS; DNA (cytosine-5)-methyltransferase 1 (Homo sapiens), P26358; inhibition (reported as % activation of signal), % at 10 µM; 360,000 tested, 0.83% active; AID 588458, 2011; in the data active means inhibition above about 50%
Scp-1 inhibitor: Scp-1 phosphatase inhibitors, primary screen, biochemical, colorimetric, uHTS | Carboxy-terminal domain RNA polymerase II polypeptide A small phosphatase 1 (Homo … | Recombinant Scp1, phosphopeptide, malachite green phosphate absorbance | inhibition, % at 20 µM | 340,000 tested, 0.88% active | AID 493091, 2011;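 active means inhibition above about 50% at 20 µM, limit read from the data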;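 further: plate controls were DMSO wells with enzyme for no effect and wells lacking enzyme for full effect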
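Times: enzyme reaction 45 min at room temperature, colour 5 min, stabilisation 30 min. Material: SCP-1 catalytic fragment, aa 76-261. Medium: Acidic Tris acetate buffer with magnesium and detergent. Signal: colorimetric free-phosphate detection, absorbance 630 nm. Read-out basis: % inhibition of SCP-1 phosphate liberation. Reagent: Phosphorylated 17-residue peptide substrate.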
LMPTP block: LMPTP phosphatase inhibitors, primary screen, biochemical, fluorescence intensity, uHTS. inhibition, % at 20 µM. recombinant LMPTP-A, OMFP fluorogenic substrate. Low molecular weight phosphotyrosine protein phosphatase (Homo sapiens), P24666. 360,000 tested, 0.22% active;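 active means compounds that cut the enzyme signal by at least half of the control window in the single-dose screen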;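 further: plate controls were DMSO wells with enzyme plus substrate for no effect and substrate without enzyme for full effect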
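Test system: LMPTP-A, protein tyrosine phosphatase of low molecular weight; Input: 0.625 nM enzyme; Incubation: 50 min dark incubation at room temperature; Signal: endpoint fluorescence intensity from OMFP dephosphorylation; Read-out basis: % inhibition versus control wells.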
* hit, by the source's call; nt = no result shown; + = active, no number. Most compounds without a hit are left out; they make up all but 1.7% or so of the library.

SMILES | SUMO1 PPI mod | STEP block | DNMT1 inh | Scp-1 inhibitor | LMPTP block
Cc1nc(N)sc1-c1csc(Nc2ncccn2)n1 | 93* | 64* | -21 | -2 | 35
Oc1ccc2ccccc2c1C=NC12CN3CCN(CN(C3)C1)C2 | 54* | 4 | -11 | 4 | -4
Cc1ccccc1CSCC(=O)NCCSc1ccccn1 | 49* | 2 | -1 | -9 | -1
CCN(CC)CCCNc1ccc2ncn3c4ccc(O)cc4c(=O)c1c23 | -11 | -40 | 133* | 2 | 23
Oc1ccc(NCc2ccccc2OCc2ccccc2F)cc1 | 59* | 10 | -42 | -6 | 16
CSc1nnc(-c2ccncc2)n1/N=C/c1cn(-c2ccccc2)nc1-c1ccc(Cl)cc1 | 8 | -2 | 6 | 11 | 2
O=C(N/N=C/c1cccc([N+](=O)[O-])c1)c1cc(-c2ccc3c(c2)OCO3)n[nH]1 | 73* | 4 | 49 | 11 | 5
COc1ccc(OCCCC(=O)Nc2cc(Cl)ccc2-n2cncn2)cc1 | -5 | 0 | 0 | 4 | -1
COc1cc(N=c2ssnc2Cl)cc(OC)c1OC | -4 | 12 | 0 | -4 | 57*
CC1CCCC(C)N1C(=O)Cn1nnc(-c2ccc([N+](=O)[O-])cc2)n1 (centres undefined) | -34 | 0 | 2 | -9 | -1
COc1cc(C(=O)NCC(=O)NC(C)c2ccc(-n3ccnc3)cc2)cc(OC)c1OC (centres undefined) | 12 | 2 | 2 | -2 | -1
Cc1ccc(-c2nc3c(c(=O)[nH]c(=O)n3Cc3ccccc3)n2Cc2ccccc2)o1 | -1 | 5 | 6 | -3 | 2
COCCN(CCOC)Cc1cc(=O)oc2cc(C)c(C)cc12 | -3 | 1 | 26 | nt | 0
CCSC1=N/C(=C\c2ccc(-c3ccccc3[N+](=O)[O-])o2)C(=O)S1 | -1 | 1 | -3 | -20 | 5
N#CC1=C2SCN(Cc3ccccc3)CN2C(=O)CC1c1cccs1 (centres undefined) | 3 | 48* | -3 | -1 | 6
CC[C@H]1OC(=O)[C@H](C)[C@@H](O[C@H]2C[C@@](C)(OC)[C@@H](O)[C@H](C)O2)[C@H](C)[C@@H](O[C@@H]2O[C@H](C)C[C@H](N(C)C)[C@H]2O)[C@](C)(O)C[C@@H](C)C(=O)[C@H](C)[C@@H](O)[C@]1(C)O | 14 | 1 | 77* | 8 | 75*
Nc1ccc(-c2c3ccc(=O)cc-3oc3cc(O)ccc23)cc1C(=O)O | -356 | -60 | + | 4 | 10
Cc1ccc2oc(Nc3nc(-c4ccccc4)cc(=O)[nH]3)nc2c1 | nt | nt | nt | 96* | nt
Cc1ccc2nc(-c3ccc4c(c3)NC(=O)CO4)cn2c1 | -2 | -2 | 14 | -15 | 73*
O=C(N/N=C/c1ccccc1[N+](=O)[O-])c1ccc2c(c1)OCCO2 | -39 | 2 | -1 | -9 | 0
Cc1ccc(OCCC(=O)OCC(=O)NC(=O)c2ccccc2)cc1 | -5 | 0 | 1 | -1 | 0
C=C(C)CNC(=S)N1CCN(C(c2ccccc2)c2ccccc2)CC1 | 44* | 0 | 2 | -10 | 0
C#CCOCCOCCOCCNc1nc(N2CCN(C(=O)CCCCCCCCCCNC(=O)[C@H](CCCCN)n3cc(C[C@@H](C)CC)nn3)CC2)nc(N2CCN(C(=O)CCCCCCCCCCNC(=O)[C@@H]([C@H](C)O)n3cc(C)nn3)CC2)n1 | 70* | 8 | -148 | 38 | 7
O=C1c2ccccc2C(=O)C12OC2c1cccc2ccccc12 (centres undefined) | 39* | 34 | 58* | -1 | 15
CC(=O)N(/N=C1\Sc2ccccc2C1=O)c1cccc(C)c1 | 35 | -1 | 51* | -4 | 3
SMILES | SUMO1 PPI mod | STEP block | DNMT1 inh | Scp-1 inhibitor | LMPTP block
O=C(Nc1ccc(Nc2ccncc2)cc1)c1ccc(Nc2ccnc3ccc([N+](=O)[O-])cc23)cc1[N+](=O)[O-] | 45* | 2 | 23 | -7 | 89*
O=C1CCC(=O)c2ccc3c4c(ccc1c24)CC3 | -36 | 3 | 25 | -1 | 7
CCN(CC)C(=O)c1ccc(/C=C/c2c[nH]c3ccccc23)[n+](C)c1 | -47 | -8 | 30 | 8 | 4
C[C@@H]1CCCCO[C@@H](CN(C)S(=O)(=O)c2ccccc2)[C@@H](C)CN([C@H](C)CO)C(=O)c2cc(N(C)C)ccc2O1 | 5 | 0 | -4 | nt | -2
C[C@H](NC(=O)c1cc2c(cn1)[nH]c1ccccc12)C(=O)O | 3 | 90* | 1 | -13 | 2
CCN(CC)CCNc1cccc2sc3ccccc3c(=O)c12 | -33 | 0 | 46 | nt | 1
COc1ccc(NS(=O)(=O)c2cccc(NC(=O)c3cnccn3)c2)cc1Br | 7 | 0 | -4 | -12 | 2
CCc1oc(C(=O)O)cc1COC | -1 | 0 | 43 | 66* | -2
Cc1ccccc1[C@H](NC1c2ccccc2C=Cc2ccccc21)P(=O)(c1ccccc1)c1ccccc1 | 3 | nt | nt | nt | 14
COCCn1c(=O)[nH]c(=O)c2c1nc(-c1ccc(-c3ccc(Cl)cc3[N+](=O)[O-])o1)n2Cc1ccccc1 | -3 | 1 | -41 | -7 | 4
Cc1ccc(Cl)cc1Nc1nc(-c2sc(NC(=O)C(C)(C)C)nc2C)cs1 | 104* | 1 | -38 | 14 | 2
COc1ccc(-c2cn(CCN)c(-c3ccncc3)n2)cc1 | 1 | 0 | 0 | 3 | -4
Cc1ccc(S(=O)(=O)NCCCNS(=O)(=O)c2ccccc2Br)cc1 | -3 | 0 | -1 | -1 | 0
CCOC(=O)c1sc2nc(OCCN3CCOCC3)cc(C)c2c1N | 10 | nt | nt | nt | 57*
CCOC(=O)c1c(NC(=O)CSc2nnc(C)c(=O)[nH]2)sc(C)c1-c1ccc(C)cc1 | 38* | 3 | -3 | -5 | 2
COCC(=O)Nc1ccccc1C(=O)Nc1ccc(OC)cc1 | -2 | 0 | 2 | -5 | -1
O=C(Nc1ccc2oc(=O)ccc2c1)c1ccc(-c2ccccc2[N+](=O)[O-])o1 | 57* | 7 | -2 | 0 | 11
COc1ccc(CC(=O)Nc2c(C(=O)N3CCN(c4ccccc4)CC3)oc3ccccc23)cc1OC | 1 | -2 | -5 | -8 | 2
CCCCN(C(=O)c1nn(C)c(=O)c2ccccc12)c1c(N)n(CC(C)C)c(=O)[nH]c1=O | -4 | -2 | 3 | -2 | -1
CCCCNC(=O)C1C(c2ccc(OC)cc2)=Nc2ccccc2N1C(=O)Cc1cc(OC)cc(OC)c1 (centres undefined) | -2 | nt | nt | nt | 0
C#CCN1C(=O)S/C(=C\c2ccc(-c3ccc(Cl)c(C(=O)O)c3)o2)C1=O | -1 | 14 | 14 | 38 | 0
CC(C)[C@H](CO)Nc1nc(Nc2ccc(Cl)c(C(=O)O)c2)c2ncn(C(C)C)c2n1 | 69* | -2 | 1 | 4 | 1
